Here are results for 31 compounds from ChEMBL document CHEMBL1828623, “Overcoming hERG activity in the discovery of a series of 4-azetidinyl-1-aryl-cyclohexanes as CCR2 antagonists” (Bioorg Med Chem Lett, 2011).

A value given as a limit tells only on which side of the number the result lay.

The first test deals with C-C chemokine receptor type 2 (Homo sapiens, UniProt P41597). The test is described as follows: Displacement of [125I]-MCP1 from CCR2 in human THP1 cells after 2 hrs by microplate scintillation and luminescence counting. The test is classed as cell-based, THP-1. Put shortly: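 They were incubated with 0.5 nM ¹²⁵I-MCP-1 and varying test compound concentrations for 2 h at 30 °C. Cold MCP-1 defined nonspecific binding. Buffer-only blanks were subtracted and values compared with vehicle.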
Chain of C-C chemokine receptor type 2 (P41597 whole entry): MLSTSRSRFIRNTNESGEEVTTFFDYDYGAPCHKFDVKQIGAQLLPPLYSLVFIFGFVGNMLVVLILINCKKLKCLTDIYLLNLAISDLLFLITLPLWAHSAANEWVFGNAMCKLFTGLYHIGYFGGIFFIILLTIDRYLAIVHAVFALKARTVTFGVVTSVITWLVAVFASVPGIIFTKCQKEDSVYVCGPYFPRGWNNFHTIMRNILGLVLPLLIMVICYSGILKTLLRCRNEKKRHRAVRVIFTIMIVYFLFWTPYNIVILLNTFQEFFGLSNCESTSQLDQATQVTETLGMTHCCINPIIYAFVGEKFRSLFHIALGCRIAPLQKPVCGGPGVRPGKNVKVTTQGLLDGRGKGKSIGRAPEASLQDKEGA
A general note: Loss of bound radioactivity is the signal in a displacement assay; it reports binding, not function.
Consider `O=C(CNC(=O)c1cccc(C(F)(F)F)c1)NC1CN([C@H]2CC[C@](O)(c3ccc4c(c3)OCC4)CC2)C1`, for which the IC50 came out at 0.025 µM. That is a double-digit nanomolar value.
On the same count and under the same terms, under `O=C(CNC(=O)c1cccc(C(F)(F)F)c1)NC1CN(C2CCN(c3ccc4c(c3)OCO4)CC2)C1` stands over 25 µM; under `O=C(CNC(=O)c1cccc(C(F)(F)F)c1)NC1CN([C@H]2CC[C@H](c3ccc(C(=O)O)cc3)CC2)C1`, 0.07 µM.
On the same count and under the same terms, for `O=C(CNC(=O)c1ccccc1)NC1CN([C@H]2CC[C@H](c3ccc4c(c3)OCO4)CC2)C1` the value was 0.39 µM; for `Cc1cccc(C)c1[C@]1(O)CC[C@@H](N2CC(NC(=O)CNC(=O)c3cccc(C(F)(F)F)c3)C2)CC1`, over 25 µM; for `O=C(CNC(=O)c1cccc(C(F)(F)F)c1)NC1CN([C@H]2CC[C@H](c3ccc4c(c3)OCO4)CC2)C1`, 1.8 µM.
Compound `N#C[C@]1(c2ccccc2)CC[C@H](N2CC(NC(=O)CNC(=O)c3cccc(C(F)(F)F)c3)C2)CC1` yielded an IC50 of over 25 µM.
The same measure, in the same setting: under `N#Cc1cccc([C@]2(O)CC[C@@H](N3CC(NC(=O)CNC(=O)c4cccc(C(F)(F)F)c4)C3)CC2)c1` stands 0.41 µM.
`O=C(CNC(=O)c1ccc(C(F)(F)F)cc1)NC1CN([C@H]2CC[C@H](c3ccc4c(c3)OCO4)CC2)C1` registered an IC50 of 1.2 µM.
Same read-out and setting: under `Nc1ccc([C@H]2CC[C@H](N3CC(NC(=O)CNC(=O)c4cccc(C(F)(F)F)c4)C3)CC2)nc1` stands 0.085 µM; under `O=C(CNC(=O)c1cccc(C(F)(F)F)c1)NC1CN([C@H]2CC[C@H](c3ccncc3O)CC2)C1`, 0.052 µM; under `O=C(CNC(=O)c1cccc(C(F)(F)F)c1)NC1CN([C@H]2CC[C@](O)(c3cccnc3)CC2)C1`, 0.19 µM.
Compound `COc1ccc([C@H]2CC[C@H](N3CC(NC(=O)CNC(=O)c4cccc(C(F)(F)F)c4)C3)CC2)cc1` yielded an IC50 of 0.01 µM.
On the same count and under the same terms, for `O=C(CNC(=O)c1cccc(C(F)(F)F)c1)NC1CN([C@H]2CC[C@H](c3ccc(O)cc3)CC2)C1` the value was 0.021 µM.
In the case of `O=C(CNC(=O)c1cccc(C(F)(F)F)c1)NC1CN([C@H]2CC[C@@H](c3ccc4c(c3)OCO4)CC2)C1`, the concentration for half-maximal inhibition (IC50) worked out at 0.005 µM.
On the same count and under the same terms, under `O=C(CNC(=O)c1cccc(C(F)(F)F)c1)NC1CN([C@H]2CC[C@H](c3ccccc3)CC2)C1` stands 0.035 µM; under `O=C(CNC(=O)c1cccc(C(F)(F)F)c1)NC1CN(C2CC=C(c3ccc4c(c3)OCO4)CC2)C1` (stereo not drawn), 1 µM.
Take `O=C(CNC(=O)c1cccc(C(F)(F)F)c1)NC1CN([C@H]2CC[C@H](c3ccc(O)cn3)CC2)C1`: the IC50 amounted to 0.013 µM.
On the same count and under the same terms, for `O=C(CNC(=O)c1cccc(C(F)(F)F)c1)NC1CN([C@H]2CC[C@H](c3cccnc3)CC2)C1` the value was 0.045 µM.
On the same count and under the same terms, under `O=C(CNC(=O)c1cccc(C(F)(F)F)c1)NC1CN([C@H]2CC[C@H](c3ccc4[nH]cnc4c3)CC2)C1` stands 0.027 µM; under `COc1cc([C@H]2CC[C@H](N3CC(NC(=O)CNC(=O)c4cccc(C(F)(F)F)c4)C3)CC2)ccn1`, 0.025 µM; under `O=C(CNC(=O)c1cccc(C(F)(F)F)c1)NC1CN([C@H]2CC[C@](O)(c3ccc(F)cc3)CC2)C1`, 0.21 µM.
On the same count and under the same terms, for `O=C(CNC(=O)c1cccc(C(F)(F)F)c1)NC1CN([C@H]2CC[C@](C(=O)O)(c3ccccc3)CC2)C1` the value was over 25 µM.
The compound `O=C(CNC(=O)c1cccc(C(F)(F)F)c1)NC1CN([C@H]2CC[C@H](c3ccc(N4CCCC4)cc3)CC2)C1` had an IC50 of 0.061 µM.
On the same count and under the same terms, under `N[C@]1(c2ccccc2)CC[C@H](N2CC(NC(=O)CNC(=O)c3cccc(C(F)(F)F)c3)C2)CC1` stands 0.24 µM; under `O=C(CNC(=O)c1cccc(C(F)(F)F)c1)NC1CN([C@H]2CC[C@](CO)(c3ccccc3)CC2)C1`, over 25 µM; under `O=C(CNC(=O)c1cccc(C(F)(F)F)c1)NC1CN(C2CCC(c3c[nH]c4ccccc34)CC2)C1` (mixture of isomers), under 1 µM.
Same read-out and setting: for `O=C(CNC(=O)c1cccc(C(F)(F)F)c1)NC1CN([C@H]2CC[C@](O)(c3ccc4c(c3)OCO4)CC2)C1` the value was 0.022 µM; for `COc1ccc([C@H]2CC[C@H](N3CC(NC(=O)CNC(=O)c4cccc(C(F)(F)F)c4)C3)CC2)cn1`, 0.007 µM.
Same read-out and setting: under `COc1cnccc1[C@H]1CC[C@H](N2CC(NC(=O)CNC(=O)c3cccc(C(F)(F)F)c3)C2)CC1` stands 0.032 µM.
As for `COc1ccc([C@]2(O)CC[C@@H](N3CC(NC(=O)CNC(=O)c4cccc(C(F)(F)F)c4)C3)CC2)cc1`, the IC50 worked out at 0.02 µM.

For the next test, the target named is Voltage-gated inwardly rectifying potassium channel KCNH2 (Homo sapiens, UniProt Q12809). The test is described as follows: Displacement of [3H]astemizole from human ERG expressed in HEK293 cells after 1 hr.
Chain of Voltage-gated inwardly rectifying potassium channel KCNH2 (Q12809 whole entry): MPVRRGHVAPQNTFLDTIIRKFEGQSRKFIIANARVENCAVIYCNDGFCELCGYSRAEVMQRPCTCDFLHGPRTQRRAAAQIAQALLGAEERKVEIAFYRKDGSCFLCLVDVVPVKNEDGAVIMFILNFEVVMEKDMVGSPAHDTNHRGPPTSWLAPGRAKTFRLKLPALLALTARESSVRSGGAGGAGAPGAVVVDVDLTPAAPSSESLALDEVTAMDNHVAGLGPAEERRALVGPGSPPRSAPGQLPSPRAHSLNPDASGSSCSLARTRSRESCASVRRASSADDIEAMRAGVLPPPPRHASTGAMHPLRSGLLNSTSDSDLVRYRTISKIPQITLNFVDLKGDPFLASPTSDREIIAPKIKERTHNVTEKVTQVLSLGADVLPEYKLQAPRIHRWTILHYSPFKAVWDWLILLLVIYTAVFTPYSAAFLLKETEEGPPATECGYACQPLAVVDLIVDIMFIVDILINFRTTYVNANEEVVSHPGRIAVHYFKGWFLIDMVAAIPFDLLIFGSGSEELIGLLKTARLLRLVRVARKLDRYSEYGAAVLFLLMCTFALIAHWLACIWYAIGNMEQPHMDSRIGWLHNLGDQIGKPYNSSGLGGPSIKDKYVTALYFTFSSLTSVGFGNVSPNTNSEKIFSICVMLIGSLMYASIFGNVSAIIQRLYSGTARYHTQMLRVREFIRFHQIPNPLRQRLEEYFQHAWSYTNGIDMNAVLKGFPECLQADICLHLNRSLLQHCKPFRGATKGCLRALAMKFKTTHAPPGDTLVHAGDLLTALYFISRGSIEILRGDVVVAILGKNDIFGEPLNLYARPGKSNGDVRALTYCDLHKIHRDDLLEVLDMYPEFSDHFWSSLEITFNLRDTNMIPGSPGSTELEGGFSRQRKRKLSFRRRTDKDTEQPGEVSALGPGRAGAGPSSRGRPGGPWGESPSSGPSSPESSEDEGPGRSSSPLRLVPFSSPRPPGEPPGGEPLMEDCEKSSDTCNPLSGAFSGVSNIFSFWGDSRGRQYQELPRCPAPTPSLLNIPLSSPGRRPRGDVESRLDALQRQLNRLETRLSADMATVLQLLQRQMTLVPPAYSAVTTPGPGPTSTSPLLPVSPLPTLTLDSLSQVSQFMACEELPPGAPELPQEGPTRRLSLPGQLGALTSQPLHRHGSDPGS
As to `O=C(CNC(=O)c1ccc(C(F)(F)F)cc1)NC1CN([C@H]2CC[C@H](c3ccc4c(c3)OCO4)CC2)C1`, the IC50 came out at 1.5 µM.
The same measure, in the same setting: for `O=C(CNC(=O)c1cccc(C(F)(F)F)c1)NC1CN(C2CCC(c3c[nH]c4ccccc34)CC2)C1` (mixture of isomers) the value was 2.4 µM.

A word on the IC50: it is the midpoint of a concentration-inhibition curve. The low end stands for inhibition by little substance, the high end for a need for much substance.
